IC50, IC90 and Ki data for one compound are collected here from ChEMBL document CHEMBL1126785, “Peptidomimetic HIV protease inhibitors: phosphate prodrugs with improved biological activities” (J Med Chem, 1993).

In general, pIC50 refers to the IC50 on a negative log10 scale, so that one unit is a factor of ten. A higher pIC50 goes with a small IC50. One may read the IC90 as the concentration at which the effect reaches the 90% level. Low values mean greater potency, high ones weaker potency. What is called pKi is the negative decadic logarithm of the Ki, by convention in mol/L. Low values mean a large Ki, high ones a small Ki.

The test system of test [1] is Human immunodeficiency virus 1. The test is described as follows: (§1) Tested for the inhibition of p24 production in HIV-1 IIIB infected human peripheral blood mononuclear cells (PBMC). It counts as functional, organism-based. In outline:
(§2)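 Human PBMC (5×10^4 cells) were infected with HIV-1 IIIB at MOI 0.003 for 90 min. They were then kept in triplicate wells with continuous compound present for 7 days; compounds came from 10 mM DMSO stocks. Supernatant p24 was measured by ELISA. IC50 and IC90 were taken from linear regression on the linear part of the dose-response curve.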

Test [2] relates to Human immunodeficiency virus 1. The description is as §1. It counts as functional. The gist of the method:
as §2

Test [3] has as its target Human immunodeficiency virus type 1 protease (Human immunodeficiency virus 1, UniProt Q72874). The test is described as follows: Tested for inhibitory activity against HIV-1 protease. The gist of the method: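 Recombinant HIV-1 protease hydrolysing 2.5 mM synthetic octapeptide substrate H-Val-Ser-Gln-Asn-Tyr-Pro-Ile-Val-OH, with or without inhibitor. Run at 30 °C in 100 mM sodium acetate pH 5.5 with 10% glycerol, 5% ethylene glycol and 0.1% Nonidet P-40. Stopped after 30 min with 1% trifluoroacetic acid; hydrolysis quantified by HPLC.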

pIC50, pKi: −log10 of the molar value.

Compound `CC[C@H](C)[C@H](NC(=O)[C@H](C(C)C)[C@@H](O)[C@H](O)[C@H](CC1CCCCC1)NC(=O)[C@H](Cc1c[nH]cn1)NC(=O)COc1cccc2ccccc12)C(=O)NCc1ccccn1` gave a pIC50 in test [1] of 7.30. The same compound showed an IC90 in test [2] of 223 nM. The pKi in test [3] was > 9.00.
